According to ChEMBL document CHEMBL3421610, “Antimalarial activity of 4-amidinoquinoline and 10-amidinobenzonaphthyridine derivatives” (J Med Chem, 2015):
≈ marks a conversion by molar mass, not a printed value. Calls of active or inactive are those of the source. No cut-off for these calls is given here.

Tested on: Plasmodium falciparum
Assay: Antimalarial activity against chloroquine-resistant Plasmodium falciparum W2 assessed as growth inhibition after 18 hrs by [3H]-hypoxanthine uptake assay
Format: functional, organism-based
Conditions: not given
Summary of the method: (§1)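 P. falciparum clones D6, W2 and TM91C235; modified semiautomated microdilution. Compounds in DMSO, diluted in RPMI 1640 with 10% human plasma, tested over (1.56-100) x 10^-9 M; final DMSO 0.25-0.5%. Inoculum 0.5% parasitemia, 1% hematocrit. 24 h incubation, then [3H]-hypoxanthine added, further 18 h. Harvested and read by scintillation counting; IC50 by nonlinear regression.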

Compound | IC50 [nM]
C/C(=N/c1ccnc2cc(Cl)ccc12)NC1CCN(C)CC1 | 275
CCN(CC)CCCN/C(C)=N\c1ccnc2cc(Cl)ccc12 | 226
CCN(CC)CCN/C(=N\c1ccnc2cc(Cl)ccc12)C(C)C | 97
C/C(=N/c1ccnc2cc(Cl)ccc12)NCCCN1CCOCC1 | 295
CCN(CC)CCCCCN/C(C)=N\c1ccnc2cc(Cl)ccc12 | 455
CCN(CC)CCC/N=C(/N=c1\ccn(CCCN(CC)CC)c2cc(Cl)ccc12)c1cccnc1 | 3920
CCN(CC)CCCN/C(=N\c1ccnc2cc(Cl)ccc12)c1cccnc1 | 203
CCN(CC)CCC/N=C(\c1cccnc1)N(CCCN(CC)CC)c1ccnc2cc(Cl)ccc12 | 383

Tested on: Plasmodium berghei
Assay: Antimalarial activity against erythrocytic stage of chloroquine resistant Plasmodium berghei ANKA infected in mouse assessed as cure rate at 160 mg/kg, po qd administered on day 3, 4 and 5 post infection measured 3 times per week for 30 days, starting from day 3 by Thompson test
Format: functional, organism-based
Design: dose 160 mg/kg
Conditions: not given
Summary of the method: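 Male mice of 16-20 g inoculated intraperitoneally with 5 x 10^6 erythrocytes infected with CQ-resistant P. berghei ANKA. Drug given orally as a suspension once daily on days 3, 4 and 5 post-infection, five mice per dose. Blood films from day 3, three times weekly for 30 days. Cure means parasite-negative on day 30 or surviving 30 days. Mice losing >20% body weight sacrificed.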

Compound | Activity
CCN(CC)CCN/C(=N\c1ccnc2cc(Cl)ccc12)C(C)C | Active

Tested on: Mus musculus
Assay: Toxicity in mouse infected with erythrocytic stage of chloroquine resistant Plasmodium berghei ANKA up to 160 mg/kg, po qd administered on day 3, 4 and 5 post infection measured over 30 days
Format: organism-based, Erythrocyte
Design: dose 160 mg/kg, route oral
Conditions: in vivo, 720 h
Summary of the method: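 Male mice of 16-20 g infected intraperitoneally with CQ-resistant P. berghei ANKA (5 x 10^6 infected erythrocytes). Oral dosing once daily on days 3-5, five mice per group. Animals followed for 30 days by blood films; mice losing >20% body weight sacrificed.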

Compound | Activity
CCN(CC)CCN/C(=N\c1ccnc2cc(Cl)ccc12)C(C)C | Toxic

Tested on: not listed separately
Assay: Half life in mouse liver microsomes at 1 uM by LC/MS analysis
Format: ADME
Conditions: not given
Summary of the method: (§2)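 Compound at 1 µM final, diluted from […], with 0.5 mg/mL pooled human or mouse liver microsomes, NADP, MgCl2 and 0.1 M PBS pH 7.4. Reaction started with 1 U/mL G6PD and shaken at 37 °C. Aliquots quenched in cold acetonitrile at 0, 10, 20, 30 and 60 min and quantified by LC/MS. Half-life from log plot of total ion chromatogram area remaining.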

Compound | half-life at 1 µM [h]
C/C(=N/c1ccnc2cc(Cl)ccc12)NC1CCN(C)CC1 | > 1
CCN(CC)CCCN/C(C)=N\c1ccnc2cc(Cl)ccc12 | > 1
CCN(CC)CCN/C(=N\c1ccnc2cc(Cl)ccc12)C(C)C | 0.2
C/C(=N/c1ccnc2cc(Cl)ccc12)NCCCN1CCOCC1 | 0.367
CCN(CC)CCCCCN/C(C)=N\c1ccnc2cc(Cl)ccc12 | > 1
CCN(CC)CCC/N=C(/N=c1\ccn(CCCN(CC)CC)c2cc(Cl)ccc12)c1cccnc1 | > 1
CCN(CC)CCCN/C(=N\c1ccnc2cc(Cl)ccc12)c1cccnc1 | > 1
CCN(CC)CCC/N=C(\c1cccnc1)N(CCCN(CC)CC)c1ccnc2cc(Cl)ccc12 | > 1

Tested on: not listed separately
Assay: Half life in human liver microsomes at 1 uM by LC/MS analysis
Format: ADME
Conditions: not given
Summary of the method: as §2

Compound | half-life at 1 µM [h]
C/C(=N/c1ccnc2cc(Cl)ccc12)NC1CCN(C)CC1 | > 1
CCN(CC)CCCN/C(C)=N\c1ccnc2cc(Cl)ccc12 | > 1
CCN(CC)CCN/C(=N\c1ccnc2cc(Cl)ccc12)C(C)C | > 1
C/C(=N/c1ccnc2cc(Cl)ccc12)NCCCN1CCOCC1 | 0.417
CCN(CC)CCCCCN/C(C)=N\c1ccnc2cc(Cl)ccc12 | 0.933
CCN(CC)CCC/N=C(/N=c1\ccn(CCCN(CC)CC)c2cc(Cl)ccc12)c1cccnc1 | > 1
CCN(CC)CCCN/C(=N\c1ccnc2cc(Cl)ccc12)c1cccnc1 | 0.6
CCN(CC)CCC/N=C(\c1cccnc1)N(CCCN(CC)CC)c1ccnc2cc(Cl)ccc12 | > 1

Tested on: Plasmodium falciparum
Assay: Antimalarial activity against chloroquine-sensitive Plasmodium falciparum D6 assessed as growth inhibition after 18 hrs by [3H]-hypoxanthine uptake assay
Format: functional, organism-based
Conditions: not given
Summary of the method: as §1

Compound | IC50 [nM]
C/C(=N/c1ccnc2cc(Cl)ccc12)NC1CCN(C)CC1 | 76
CCN(CC)CCCN/C(C)=N\c1ccnc2cc(Cl)ccc12 | 138
CCN(CC)CCN/C(=N\c1ccnc2cc(Cl)ccc12)C(C)C | 54
C/C(=N/c1ccnc2cc(Cl)ccc12)NCCCN1CCOCC1 | 327
CCN(CC)CCCCCN/C(C)=N\c1ccnc2cc(Cl)ccc12 | 125
CCN(CC)CCC/N=C(/N=c1\ccn(CCCN(CC)CC)c2cc(Cl)ccc12)c1cccnc1 | 2500
CCN(CC)CCCN/C(=N\c1ccnc2cc(Cl)ccc12)c1cccnc1 | 38.9
CCN(CC)CCC/N=C(\c1cccnc1)N(CCCN(CC)CC)c1ccnc2cc(Cl)ccc12 | 34.8

Tested on: Plasmodium falciparum
Assay: Antimalarial activity against chloroquine-resistant Plasmodium falciparum C235 assessed as growth inhibition after 18 hrs by [3H]-hypoxanthine uptake assay
Format: functional, organism-based
Conditions: not given
Summary of the method: as §1

Compound | IC50 [nM]
C/C(=N/c1ccnc2cc(Cl)ccc12)NC1CCN(C)CC1 | 89
CCN(CC)CCCN/C(C)=N\c1ccnc2cc(Cl)ccc12 | 133
CCN(CC)CCN/C(=N\c1ccnc2cc(Cl)ccc12)C(C)C | 52
C/C(=N/c1ccnc2cc(Cl)ccc12)NCCCN1CCOCC1 | 578
CCN(CC)CCCCCN/C(C)=N\c1ccnc2cc(Cl)ccc12 | 175
CCN(CC)CCC/N=C(/N=c1\ccn(CCCN(CC)CC)c2cc(Cl)ccc12)c1cccnc1 | 2660
CCN(CC)CCCN/C(=N\c1ccnc2cc(Cl)ccc12)c1cccnc1 | 79.5
CCN(CC)CCC/N=C(\c1cccnc1)N(CCCN(CC)CC)c1ccnc2cc(Cl)ccc12 | 290

Target: hERG (KCNH2) (Homo sapiens, UniProt Q12809)
Sequence (Q12809 whole entry): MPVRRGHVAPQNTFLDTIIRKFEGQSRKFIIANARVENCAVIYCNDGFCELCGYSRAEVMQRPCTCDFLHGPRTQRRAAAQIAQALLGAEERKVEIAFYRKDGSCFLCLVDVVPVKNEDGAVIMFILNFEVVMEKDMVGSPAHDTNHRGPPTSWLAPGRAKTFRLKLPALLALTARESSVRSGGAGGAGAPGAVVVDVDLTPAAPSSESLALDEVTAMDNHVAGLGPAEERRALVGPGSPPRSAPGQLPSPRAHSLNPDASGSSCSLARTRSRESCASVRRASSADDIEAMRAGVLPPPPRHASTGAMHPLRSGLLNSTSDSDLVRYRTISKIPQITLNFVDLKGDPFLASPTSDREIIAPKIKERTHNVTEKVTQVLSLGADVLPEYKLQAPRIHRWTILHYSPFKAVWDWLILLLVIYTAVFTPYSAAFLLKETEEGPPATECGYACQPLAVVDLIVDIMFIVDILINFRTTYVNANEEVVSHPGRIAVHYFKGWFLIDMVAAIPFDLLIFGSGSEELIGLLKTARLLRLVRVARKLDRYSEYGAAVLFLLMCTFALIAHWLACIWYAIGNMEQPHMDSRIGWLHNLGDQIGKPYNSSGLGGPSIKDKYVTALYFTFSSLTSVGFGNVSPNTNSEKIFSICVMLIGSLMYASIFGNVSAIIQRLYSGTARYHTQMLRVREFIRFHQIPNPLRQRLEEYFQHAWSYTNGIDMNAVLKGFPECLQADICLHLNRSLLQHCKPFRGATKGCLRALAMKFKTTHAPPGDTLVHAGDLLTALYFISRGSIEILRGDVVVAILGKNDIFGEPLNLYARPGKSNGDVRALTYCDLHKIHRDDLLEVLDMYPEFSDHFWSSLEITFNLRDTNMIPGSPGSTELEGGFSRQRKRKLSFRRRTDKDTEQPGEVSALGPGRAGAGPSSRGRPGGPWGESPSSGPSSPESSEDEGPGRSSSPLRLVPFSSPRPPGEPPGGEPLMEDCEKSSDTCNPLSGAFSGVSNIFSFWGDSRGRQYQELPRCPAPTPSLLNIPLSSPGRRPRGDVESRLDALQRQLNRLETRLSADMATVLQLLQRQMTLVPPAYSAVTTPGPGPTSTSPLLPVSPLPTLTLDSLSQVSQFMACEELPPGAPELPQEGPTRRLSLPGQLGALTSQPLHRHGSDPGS
Assay: Inhibition of human ERG expressed in CHL cells assessed as tail current at 10 uM after 7 mins by patch clamp assay relative to control
Format: cell-based
Conditions: CHL cells expressing human ERG

Compound | inhibition at 7 min, 10 µM [%]
CCN(CC)CCCN/C(=N\c1ccnc2cc(Cl)ccc12)c1cccnc1 | 101

Tested on: HepG2
Assay: Cytotoxicity against human HepG2 cells after 48 hrs by MTT assay
Format: cell-based
Conditions: HepG2, 48 h
Summary of the method: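 HepG2 cells in supplemented MEM, plated at 9570 cells/well in 384-well format and incubated overnight at 37 °C, 5% CO2. Twelve duplicate 1.6-fold dilutions, 57–10,000 ng/ml, incubated 48 h. MTT added for 1 h at room temperature in the dark, formazan dissolved in acidified isopropanol, absorbance read. IC50 by sigmoidal variable-slope nonlinear regression; tryptanthrin control.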

Compound | IC50 [µg/mL]
C/C(=N/c1ccnc2cc(Cl)ccc12)NC1CCN(C)CC1 | > 30.3
CCN(CC)CCCN/C(C)=N\c1ccnc2cc(Cl)ccc12 | > 10
CCN(CC)CCN/C(=N\c1ccnc2cc(Cl)ccc12)C(C)C | 12.7 (≈ 36.6 µM)
C/C(=N/c1ccnc2cc(Cl)ccc12)NCCCN1CCOCC1 | > 30.3
CCN(CC)CCCCCN/C(C)=N\c1ccnc2cc(Cl)ccc12 | 12.5 (≈ 34.5 µM)
CCN(CC)CCC/N=C(/N=c1\ccn(CCCN(CC)CC)c2cc(Cl)ccc12)c1cccnc1 | 14.1 (≈ 27.7 µM)
CCN(CC)CCCN/C(=N\c1ccnc2cc(Cl)ccc12)c1cccnc1 | 7.87 (≈ 19.9 µM)
CCN(CC)CCC/N=C(\c1cccnc1)N(CCCN(CC)CC)c1ccnc2cc(Cl)ccc12 | 2.94 (≈ 5.78 µM)
